Measurements published in ChEMBL document CHEMBL2375232, “4-Amino-2-arylamino-5-indoloyl/cinnamoythiazoles, analogs of topsentin-class of marine alkaloids, induce apoptosis in HeLa cells” (Eur J Med Chem, 2013).
Active and inactive are the calls of the source. The calls are words filed in the database; no cut-off is given here.

How the values were obtained:
[1] = tested on: HeLa; test: Induction of apoptosis in human HeLa cells assessed as activation of caspase 8 after 48 hrs by fluorescence assay relative to control; format: functional
In short: (§1)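 Fluorogenic substrate assay. 1×10⁶ HeLa cells treated 48 h, lysed in Tris/phosphate buffer pH 7.5 with 1% Triton X-100. Lysate incubated 1 h at 37 °C in PIPES assay buffer pH 7.2 (DTT, EDTA, CHAPS, sucrose) with Ac-DEVD-AFC (caspase 3), Ac-IETD-AFC (caspase 8) or Ac-LEHD-AFC (caspase 9). AFC read at excitation 400 nm, emission 480–520 nm; fold RFU over untreated control; mean ± SD of three experiments.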

[2] = tested on: HeLa; test: Induction of apoptosis in human HeLa cells assessed as activation of caspase 3 after 48 hrs by fluorescence assay relative to control; format: functional; in short: as §1
[3] = tested on: HeLa; test: Induction of apoptosis in human HeLa cells assessed as loss of mitochondrial membrane potential using JC-1 staining after 48 hrs by fluorescence microscopic analysis; format: functional, cell-based
In short: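 Treated cells (48 h, 24-well plates) were given JC-1 diluted in medium and incubated 10 min at 37 °C (or 15 min at RT), washed twice in PBS and viewed by fluorescence microscopy. Orange/red fluorescence marks intact membrane potential; green marks its loss. Confirmed in three independent experiments.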

[4] = tested on: HeLa; test: Inhibition of TNFalpha-induced NFkappaB activation (unknown origin) expressed in human HeLa cells at IC50 treated 24 hrs before TNFalpha challenge measured after 5 hrs by luciferase reporter gene assay; format: cell-based
[5] = tested on: HeLa; test: Induction of apoptosis in human HeLa cells assessed as activation of caspase 9 after 48 hrs by fluorescence assay relative to control; format: functional; in short: as §1
[6] = tested on: HeLa; test: Cell cycle arrest in human HeLa cells assessed as accumulation at G0/G1 phase after 24 hrs by flow cytometry analysis (reference value: 80.7 +/- 0.47%); format: functional
[7] = tested on: HeLa; test: Cell cycle arrest in human HeLa cells assessed as accumulation at S phase after 24 hrs by flow cytometry analysis (reference value: 4.5 +/- 0.2%); format: functional
[8] = tested on: HeLa; test: Induction of apoptosis in human HeLa cells assessed as nuclear condensation using DAPI staining at IC50 after 48 hrs by fluorescence microscopic analysis; format: functional, cell-based
In short: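 They were PBS-washed, stained with DAPI (1 µg/mL in methanol) for 10 min at 37 °C and imaged by fluorescence microscopy. Condensed chromatin or fragmented nuclei scored as apoptotic; three independent experiments.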

[9] = tested on: HeLa; test: Cell cycle arrest in human HeLa cells assessed as accumulation at G2/M phase after 48 hrs by flow cytometry analysis (reference value: 16.6 +/- 0.16%); format: functional
[10] = tested on: HeLa; test: Cytotoxicity against human HeLa cells after 48 hrs by alamar blue assay; format: functional, cell-based
In short: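 Alamar blue (resazurin) viability assay. HeLa cells seeded at 5000 cells/well, treated 24 h later with a range of concentrations for 48 h. Alamar blue (0.2 mg/mL) was then added for 2–4 h and absorbance read at 570 and 595 nm. Survival is percent of untreated control; IC50 taken from the concentration–response curves; three experiments in triplicate.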

[11] = tested on: HeLa; test: Cell cycle arrest in human HeLa cells assessed as accumulation at sub-G0 phase after 24 hrs by flow cytometry analysis (reference value: 1.2 +/- 0.29%); format: functional
[12] = tested on: HeLa; test: Cell cycle arrest in human HeLa cells assessed as accumulation at sub-G0 phase after 48 hrs by flow cytometry analysis (reference value: 2.3 +/- 0.37%); format: functional
[13] = tested on: HeLa; test: Cell cycle arrest in human HeLa cells assessed as accumulation at G0/G1 phase after 48 hrs by flow cytometry analysis (reference value: 73.1 +/- 1.02%); format: functional
[14] = tested on: HeLa; test: Induction of apoptosis in human HeLa cells using acridine orange/ethidium bromide staining at IC50 after 48 hrs by fluorescence microscopic analysis; format: functional, cell-based
In short: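 HeLa cells seeded at 75000/well in 24-well plates, treated at IC50 for 48 h, PBS-washed and stained with acridine orange/ethidium bromide mixture (each 100 µg/mL) for 30 min at 37 °C. Apoptotic morphology assessed by fluorescence microscopy; three independent experiments in duplicate.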

[15] = tested on: HeLa; test: Cell cycle arrest in human HeLa cells assessed as accumulation at G2/M phase after 24 hrs by flow cytometry analysis (reference value: 13.2 +/- 0.48%); format: functional
[16] = tested on: HeLa; test: Cell cycle arrest in human HeLa cells assessed as accumulation at S phase after 48 hrs by flow cytometry analysis (reference value: 7.2 +/- 0.77%); format: functional

| Structure (SMILES) | fold change (FC) [1] | fold change (FC) [2] | Activity [3] | inhibition [4] [%] | fold change (FC) [5] | Activity [6] [%] | Activity [7] [%] | Activity [8] | Activity [9] [%] | IC50 [10] [µM] | Activity [11] [%] | Activity [12] [%] | Activity [13] [%] | Activity [14] | Activity [15] [%] | Activity [16] [%] |
| --- | --- | --- | --- | --- | --- | --- | --- | --- | --- | --- | --- | --- | --- | --- | --- | --- |
| COc1cc(/C=C/C(=O)CC(=O)/C=C/c2ccc(O)c(OC)c2)ccc1O [CURCUMIN] | 1.4 | 2.1 | Active | 79 | 1.7 | – | – | – | – | – | – | – | – | – | – | – |
| COc1ccc(/C=C/C(=O)c2sc(Nc3ccc(Cl)cc3)nc2N)cc1O | 1.2 | 2.2 | Active | 56 | 2.6 | 15.37 | 6.8 | Active | 35.8 | 30 | 25.8 | 35 | 15 | Active | 51.4 | 9 |
| COc1ccc(Nc2nc(Nc3ccc(Cl)cc3)c(C(=O)c3c[nH]c4ccccc34)s2)cc1 | 1.54 | 2.4 | Active | 72 | 4.4 | 59.13 | 10.19 | Active | 9.78 | 20 | 13.17 | 42.37 | 38.53 | Active | 17.51 | 7.69 |
| COc1ccc(Nc2nc(N)c(C(=O)c3c[nH]c4ccccc34)s2)cc1 | 1.1 | 2.8 | Active | 34 | 1.6 | 43.2 | 4.2 | Active | 12.5 | 1 | 16.7 | 49 | 24 | Active | 35.3 | 7.8 |
| COc1cc(/C=C/C(=O)c2sc(Nc3ccc(Cl)cc3)nc2N)ccc1O | 0.9 | 1.5 | Active | 87 | 2.3 | 64.7 | 4.4 | Active | 28.2 | 60 | 3.4 | 16.7 | 38 | Active | 27.2 | 14.2 |
| Nc1nc(Nc2ccc(Cl)cc2)sc1C(=O)c1c[nH]c2ccccc12 | 0.96 | 2.5 | Active | 80 | 2.5 | 56.34 | 8.12 | Active | 21.56 | 45 | 23.74 | 55.33 | 13.75 | Active | 11.8 | 8.95 |
